Consider 14 compounds from article PMC3678535 (Biochemistry, 2013).

“And” between values parts separate entries of the source, which are not always exact repeats. Identical values can stand only once. Like-named read-outs stand apart in the source and are kept apart here. Where only a bound is given, the exact number is not on record here.

The target of data set [1] is T1, iNOS (Mus musculus, UniProt P29477). In words: Ferric difference spectral binding assay. Further details: species or system murine. In outline:
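Murine iNOS (E. coli-expressed, purified), 5 μM, in 100 mM HEPES pH 7.5 with 10 μM H4B, scanned 380–500 nm against a HEPES/H4B blank. […] Test compound titrated at 0.1–1 mM final, additions kept under 5% volume. Ks from Michaelis-Menten fit of concentration vs absorbance difference (local maximum minus minimum).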

In data set [2] the target is T1, iNOS. In words: NO production measured with the Griess reagent, longer incubations. Format: biochemical, murine. The settings on record: incubations of 1, 2, 6, 12 and 24 hours. In outline: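 Purified murine iNOS (E. coli-expressed), 100 nM, incubated 1, 2, 6, 12 and 24 h with test compound at various concentrations, 100 μM NADPH and 10 μM H4B in 100 mM HEPES, 10% glycerol, pH 7.5. Lactate dehydrogenase added to oxidize leftover NADPH, then Griess reagents added. Nitrite/nitrate read by absorbance at 540 nm.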
A general note: Griess reagent forms a coloured azo dye with nitrite.

Data set [3] concerns the target T2, murine iNOS (Mus musculus, UniProt P29477). The data set can be described thus: Inhibition of NO production. Format: biochemical. The settings on record: 10 μM L-arginine, unit printed in cell/text as mM.
Another data set addresses rat nNOS (Rattus norvegicus, UniProt P29476). In words: NO production, hemoglobin capture assay. Format: biochemical. The settings on record: for Km: NO production, 22 °C, pH 7.5.
The conditions of data set [4]: cited from earlier work.
Data set [5] addresses T1, iNOS. The data set can be described thus: Substrate uncoupling: NADPH consumption versus NO production. Format: biochemical, murine. The settings on record: 20 μM arginine, 20 μM NHA, 100 μM NMOA, 100 μM NHMA.
The target of data set [6] is T2, murine iNOS. In words: NO production, hemoglobin capture assay. Format: biochemical.
In a further data set the test system is NOS. The settings on record: cited from earlier work.
Data set [7] concerns the target T1, iNOS. In words: One-carbon metabolite of [14C]-NMOA-iNOS reaction. Format: biochemical, murine. The settings on record: MeOX/FDH conversion, scintillation counting.
The subject of another data set is Methanol oxidase (MeOX). The settings on record: depending on the O2 concentration; cited from earlier work.
Setting [8] is: read-out: Ks (spectral binding constant), imidazole displacement.

rat nNOS, sequence (P29476 whole entry): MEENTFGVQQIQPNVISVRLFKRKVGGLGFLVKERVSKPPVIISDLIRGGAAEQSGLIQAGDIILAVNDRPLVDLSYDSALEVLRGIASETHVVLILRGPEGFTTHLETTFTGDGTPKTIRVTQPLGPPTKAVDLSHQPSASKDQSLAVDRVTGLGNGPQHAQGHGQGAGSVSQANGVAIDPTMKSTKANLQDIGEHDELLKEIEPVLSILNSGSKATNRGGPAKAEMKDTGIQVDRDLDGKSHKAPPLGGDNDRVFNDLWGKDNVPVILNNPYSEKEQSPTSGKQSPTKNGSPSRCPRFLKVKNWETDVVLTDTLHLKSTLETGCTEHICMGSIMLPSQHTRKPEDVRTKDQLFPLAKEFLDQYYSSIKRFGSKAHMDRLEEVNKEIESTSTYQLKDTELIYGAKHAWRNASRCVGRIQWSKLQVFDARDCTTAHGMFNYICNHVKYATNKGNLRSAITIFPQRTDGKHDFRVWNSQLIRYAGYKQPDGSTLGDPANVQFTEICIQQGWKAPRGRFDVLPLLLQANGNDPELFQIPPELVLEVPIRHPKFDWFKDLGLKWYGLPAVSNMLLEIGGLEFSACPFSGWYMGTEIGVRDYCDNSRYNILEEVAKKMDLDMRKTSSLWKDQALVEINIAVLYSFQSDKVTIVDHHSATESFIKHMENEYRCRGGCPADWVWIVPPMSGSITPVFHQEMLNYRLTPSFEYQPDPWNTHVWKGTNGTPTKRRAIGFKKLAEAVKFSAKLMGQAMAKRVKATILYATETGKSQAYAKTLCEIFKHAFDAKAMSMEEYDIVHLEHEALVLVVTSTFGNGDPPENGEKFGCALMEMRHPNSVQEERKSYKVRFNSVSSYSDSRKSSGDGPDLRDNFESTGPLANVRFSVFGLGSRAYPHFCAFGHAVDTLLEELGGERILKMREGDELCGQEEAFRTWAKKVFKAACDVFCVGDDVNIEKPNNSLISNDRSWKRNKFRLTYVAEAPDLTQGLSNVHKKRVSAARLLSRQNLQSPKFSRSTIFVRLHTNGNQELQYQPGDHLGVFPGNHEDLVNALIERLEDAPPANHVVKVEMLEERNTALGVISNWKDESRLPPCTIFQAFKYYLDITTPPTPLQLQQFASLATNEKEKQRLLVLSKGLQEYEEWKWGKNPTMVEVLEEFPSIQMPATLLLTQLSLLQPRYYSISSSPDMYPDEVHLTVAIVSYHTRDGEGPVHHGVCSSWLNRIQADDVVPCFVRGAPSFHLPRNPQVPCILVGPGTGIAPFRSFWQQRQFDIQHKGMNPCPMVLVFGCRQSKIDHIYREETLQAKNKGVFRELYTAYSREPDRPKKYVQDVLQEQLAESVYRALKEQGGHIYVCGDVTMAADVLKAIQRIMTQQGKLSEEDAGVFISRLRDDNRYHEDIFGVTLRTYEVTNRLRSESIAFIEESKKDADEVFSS

On to `CN(CCC[C@H](N)C(=O)O)C(=N)NO` [MHA, N^δ-methyl- N^ω-hydroxy-L-arginine], for which, on iNOS [1] (read-out: Ks (spectral binding constant), unit printed in cell/text as mM), the Kd is greater than 10 mM. Besides, the “NO production (Griess reagent)” value on iNOS [2] was “absence of NO production”. The Ki on murine iNOS [3] is greater than 10 mM.

In the case of `CCONC(=N)NCCC[C@H](N)C(=O)O` [NEOA, N^ω-ethoxy-L-arginine], the Kd on iNOS [1] (setting [8]) is 0.12 ± 0.013 mM. On iNOS [2], the “NO production (Griess reagent)” value is recorded as “absence of NO production”.

Consider `N=C(NO)NCCC[C@H](N)C(=O)O` [NHA, N^ω-hydroxy-L-arginine, reference compound], for which the results for the kcat on rat nNOS and at murine iNOS [6] were 0.217 ± 0.067 s⁻¹ and 0.267 ± 0.033 s⁻¹, respectively. For the same compound, the Km amounted to 5.7 ± 2.1 µM on rat nNOS and 0.022 ± 0.005 mM on murine iNOS [6] (NO production, 22 °C, pH 7.5). Further, the pKa in [4] was 8.5. Moreover, the “NADPH:NO (moles of NADPH consumed per mole of NO formed)” value on iNOS [5] came out at 0.7 ± 0.3. Moreover, the Kd at iNOS [1] (setting [8]) amounted to 0.029 ± 0.004 mM.

On to `CN(O)C(=N)NCCC[C@H](N)C(=O)O` [NHMA, N^ω-hydroxy-N^ω-methyl-L-arginine], for which, on rat nNOS, the catalytic constant (kcat) was 0.0167 ± 0.0033 s⁻¹; the “kcat, times lower compared to NHA” value is roughly 13 times; the Km came out at 2 ± 0.4 µM. Moreover, at iNOS [5], the “NADPH:NO (moles of NADPH consumed per mole of NO formed)” value is 15 and 15.0 ± 2.7. For the same compound, on iNOS [1] (setting [8]), the Kd was determined as 0.034 ± 0.004 mM. For the same compound, at murine iNOS [6], the turnover number (kcat) is 0.015 ± 0.0083 s⁻¹ and the “kcat, times lower compared to NHA” value is given as “about 18 times”. Further, on murine iNOS [6] (NO production, 22 °C, pH 7.5), the Km turned out to be 0.034 ± 0.006 mM.

For the compound `CN=C(N)NCCC[C@H](N)C(=O)O` [NMA, N^ω-Methyl-L-arginine], the kinact in the data set on NOS (inactivator of NOS) was 0.07 min⁻¹. Moreover, the KI (inactivation) in the data set with NOS (read-out: KI (inactivation), inactivator of NOS) was 2.7 µM. Moreover, the Ki on NOS (read-out: Ki (competitive inhibitor), competitive inhibitor of NOS) is 0.2 µM.

As for `CON(C)C(=N)NCCC[C@H](N)C(=O)O` [NMMA, N^ω-methoxy-N^ω-methyl-L-arginine], the Kd on iNOS [1] (setting [8]) came to 0.07 ± 0.005 mM. The “NO production (Griess reagent)” value on iNOS [2] was “absence of NO production”.

In the case of `CONC(=N)NCCC[C@H](N)C(=O)O` [NMOA, N^ω-methoxy-L-arginine], at rat nNOS, the kcat stood at 0.03 ± 0.0083 s⁻¹; the “kcat, times lower compared to NHA” value was roughly 7 times; the Km came to 11 ± 2 µM. Also, on iNOS [5], the “NADPH:NO (moles of NADPH consumed per mole of NO formed)” value is 8 and 8.0 ± 1.5. In addition, the Kd at iNOS [1] (setting [8]) was 0.122 ± 0.02 mM. On murine iNOS [6], the kcat was found to be 0.0783 ± 0.0217 s⁻¹ and the “kcat, times lower compared to NHA” value was “about 4 times”. The Km at murine iNOS [6] (NO production, 22 °C, pH 7.5) came out at 0.088 ± 0.008 mM.

As for `[14CH3]ONC(=N)NCCC[C@H](N)C(=O)O` [[^14C]-NMOA, N^ω-[^14C]-methoxy-L-arginine], the One-carbon metabolite result on iNOS [7] is “methanol”.

On to `N=C(N)NCCC[C@H](N)C(=O)O` [arginine, L-arginine, reference compound], for which the “NADPH:NO (moles of NADPH consumed per mole of NO formed)” value on iNOS [5] turned out to be 1.5.

Consider `CN(CCC[C@H](N)C(=O)O)C(=N)N` [dMA, N^δ-Methyl-L-arginine], for which the Ki on NOS (binds weakly to the NOS active site) was 1400 µM.

As for `C=O` [formaldehyde], in the data set on Methanol oxidase (MeOX), the Km is 2500 µM.

For the compound `c1c[nH]cn1` [imidazole, reference compound], on iNOS [1] (setting [8]), the Kd was in the range of 0.12 to 0.15 mM.

As to `CO` [methanol], in the data set on Methanol oxidase (MeOX), the Km is roughly 2000 µM.

Turning to `CC(C)(C)ONC(=N)NCCC[C@H](N)C(=O)O` [tBOA, N^ω-tert-butyloxy-L-arginine], the catalytic constant (kcat) at murine iNOS [6] is 0.005 ± 0.0017 s⁻¹. Further, the Km at murine iNOS [6] (unit printed in cell/text as mM) came out at 2.7 ± 0.8 mM. In addition, the Ki at murine iNOS [3] is 7.4 ± 4.5 mM.

In general, Ki refers to the dissociation constant of the complex between target and ligand, obtained from inhibition or displacement. For orientation: kcat means the maximal rate divided by the concentration of active sites. A word on the Km: it is the substrate concentration at which the rate is half of its maximum. Usually pKa stands for the pH at which an ionisable group is half protonated. A word on the kinact: it is the rate constant of inactivation at saturating inhibitor.
